Results: PMC8518898 (Journal of Clinical Pharmacology, 2021)
Entries after “also recorded” stand apart in the source; their conditions may differ. Where two headings read alike, the source gives them in different places. Marks after values point to notes of the source that are not given here. One block for each molecule: values may come before it.

What was measured:
[1] = test system: IFN‐α signaling (JAK1/TYK2 kinase dimer); test: In vitro whole blood inhibition of IFN-α signaling; type: cell-based; conditions: read-out: unbound IC50 (IC50,u) of IFN‐α signaling; IC50,u = IC50 × [fu / (blood/plasma ratio)]
[2] = Phase 1 hepatic impairment study; type: in vivo, human; conditions: for MRAUCinf (ratio of metabolite to abrocitinib for AUCinf) / tmax / AUCinf / AUClast / Cmax / AUC(0-inf) / AUC(0-t): single 200-mg oral dose of abrocitinib; for MRAUCinf (ratio of metabolite to abrocitinib for AUCinf) / AUCinf / AUClast / Cmax / AUC(0-inf) / AUC(0-t): geometric mean (geometric %CV); for tmax: median (range); for AUC(0-inf): AUCinf; for AUC(0-t): AUClast
[3] = test system: JAK2; conditions: metabolites; ref data on file; cited from earlier work
[4] = test system: JAK3; conditions: metabolites; ref data on file; cited from earlier work
[5] = test system: tyrosine kinase 2 (TYK2); conditions: metabolites; ref data on file; cited from earlier work
[6] = test system: JAK1; conditions: ref data on file; cited from earlier work
[7] = single oral dose 200-mg abrocitinib/80 μg (500 nCi) [14C]; ref data on file; cited from earlier work
[8] = biological target: IFN‐α signaling (JAK1/TYK2 kinase dimer); conditions: read-out: In vitro whole blood IFN‐α IC50, ref data on file; cited from earlier work
[9] = ref data on file; cited from earlier work
[10] = ref data on file; cited from earlier work; remark: listed apart in the source
[11] = Phase 1 hepatic impairment study; type: in vivo, human
Procedure, shortened: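 Single oral dose after an overnight fast, 8 subjects per hepatic function group. Adverse events, vital signs, physical exams, 12-lead ECGs and safety laboratory tests were assessed up to 72 h post-dose. Treatment-emergent events were scored for incidence, severity and causality. Clinically significant lab abnormalities or ongoing events were followed up by telephone or onsite visit at 28–35 days.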

[12] = ref data on file; cited from earlier work; remark: listed apart in the source
[13] = cited from earlier work
[14] = once daily 100 mg or 200 mg; cited from earlier work
[15] = up to 800-mg single dose, repeated total daily doses up to 400 mg; cited from earlier work
[16] = mild hepatic impairment compared to normal hepatic function
[17] = mild hepatic impairment, plasma
[18] = moderate hepatic impairment compared to normal hepatic function
[19] = moderate hepatic impairment, plasma
[20] = normal hepatic function, plasma
[21] = human, plasma, po, 200 mg, mild hepatic impairment
[22] = human, plasma, po, 200 mg, moderate hepatic impairment
[23] = human, plasma, po, 200 mg, normal hepatic function

IC50 [1]: 165 nM
unadjusted geometric mean ratio for MRAUCinf [2, 16]: 0.239
MRAUCinf (ratio of metabolite to abrocitinib for AUCinf) ([2]; mild hepatic impairment): 0.05 (54)
tmax ([2]; mild hepatic impairment): 1.50 (1.00‐4.00) h
AUCinf [2, 17]: 357.6 (49) ng • h/mL
AUClast [2, 17]: 338.1 (52) ng • h/mL
Cmax [2, 17]: 56.3 (54) ng/mL
unadjusted geometric mean ratio for MRAUCinf [2, 18]: 0.320
MRAUCinf (ratio of metabolite to abrocitinib for AUCinf) ([2]; moderate hepatic impairment): 0.06 (111)
tmax ([2]; moderate hepatic impairment): 2.00 (1.00‐3.00) h
AUCinf [2, 19]: 552.7 (51) ng • h/mL
AUClast [2, 19]: 534.9 (52) ng • h/mL
Cmax [2, 19]: 68.9 (57) ng/mL
MRAUCinf (ratio of metabolite to abrocitinib for AUCinf) ([2]; normal hepatic function): 0.19 (100)
tmax ([2]; normal hepatic function): 2.00 (1.00‐3.00) h
AUCinf [2, 20]: 1120 (28) ng • h/mL
AUClast [2, 20]: 1102 (29) ng • h/mL
Cmax [2, 20]: 241.5 (50) ng/mL
Compound: CN(c1ncnc2[nH]ccc12)C1CC(NS(=O)(=O)CCCO)C1 (stereo not drawn) [M1]
JAK1 enzyme kinase selectivity over JAK2 [3]: approximately 26 fold
JAK1 enzyme kinase selectivity over JAK3 [4]: > 230 fold
JAK1 enzyme kinase selectivity over TYK2 [5]: ~74 fold
pharmacological activity of metabolite [6]: active metabolites
share of circulating species [7]: 11%
IC50 [8]: 296 nM
fraction unbound in plasma (fu) [9]: 0.63
blood/plasma ratio [10]: 1.13

IC50 [1]: 50.6 nM
unadjusted geometric mean ratio for MRAUCinf [2, 16]: 0.680
MRAUCinf (ratio of metabolite to abrocitinib for AUCinf) ([2]; mild hepatic impairment): 0.15 (25)
tmax ([2]; mild hepatic impairment): 2.50 (1.00‐4.00) h
AUCinf [2, 17]: 1178 (22) ng • h/mL
AUClast [2, 17]: 1081 (25) ng • h/mL
Cmax [2, 17]: 139.9 (29) ng/mL
unadjusted geometric mean ratio for MRAUCinf [2, 18]: 0.655
MRAUCinf (ratio of metabolite to abrocitinib for AUCinf) ([2]; moderate hepatic impairment): 0.15 (78)
tmax ([2]; moderate hepatic impairment): 2.00 (2.00‐4.00) h
AUCinf [2, 19]: 1309 (38) ng • h/mL
AUClast [2, 19]: 1192 (43) ng • h/mL
Cmax [2, 19]: 119.2 (43) ng/mL
MRAUCinf (ratio of metabolite to abrocitinib for AUCinf) ([2]; normal hepatic function): 0.22 (56) ^b
tmax ([2]; normal hepatic function): 2.00 (1.00‐3.00) h
AUCinf [2, 20]: 1519 (36) ^b ng • h/mL
AUClast [2, 20]: 1395 (35) ng • h/mL
Cmax [2, 20]: 253.1 (40) ng/mL
Compound: C[C@H](O)CS(=O)(=O)NC1CC(N(C)c2ncnc3[nH]ccc23)C1 (stereo partly drawn) [M2]
JAK1 enzyme kinase selectivity over JAK2 [3]: 49 fold
JAK1 enzyme kinase selectivity over JAK3 [4]: > 559 fold
JAK1 enzyme kinase selectivity over TYK2 [5]: 68 fold
pharmacological activity of metabolite [6]: active metabolites
share of circulating species [7]: 12%
IC50 [8]: 90.5 nM
fraction unbound in plasma (fu) [9]: 0.71
blood/plasma ratio [10]: 1.27

Compound: CCCS(=O)(=O)N[C@H]1C[C@@H](N(C)c2ncnc3[nH]ccc23)C1 [abrocitinib, N‐{cis‐3‐[Methyl(7H‐pyrrolo[2,3‐d]pyrimidin‐4‐yl)amino]cyclobutyl}propane‐1‐sulfo namide]
AUC(0-inf) [2, 21]: 7450 ng·h/mL
AUC(0-inf) [2, 22]: 8600 ng·h/mL
AUC(0-inf) [2, 23]: 5590 ng·h/mL
AUC(0-t) [2, 21]: 7430 ng·h/mL
AUC(0-t) [2, 22]: 8550 ng·h/mL
AUC(0-t) [2, 23]: 5550 ng·h/mL
Cmax ([2]; human, plasma, po, 200 mg, Cmax, mild hepatic impairment): 1280 ng/mL
Cmax ([2]; human, plasma, po, 200 mg, Cmax, moderate hepatic impairment): 1430 ng/mL
Cmax ([2]; human, plasma, po, 200 mg, Cmax, normal hepatic function): 1350 ng/mL
tmax ([2]; human, plasma, po, 200 mg, tmax, mild hepatic impairment): 2 h
tmax ([2]; human, plasma, po, 200 mg, tmax, moderate hepatic impairment): 1 h
tmax ([2]; human, plasma, po, 200 mg, tmax, normal hepatic function): 2 h
increase in AUCinf [2, 16]: ≈ 33.3%
effect of hepatic impairment on PK and safety ([2]; mild or moderate hepatic impairment): no clinically relevant effect
increase in AUCinf [2, 18]: ~54.0%
subjects with laboratory abnormality leukocyte esterase (≥1) ([11]; mild hepatic impairment): 4 subjects
subjects reporting diarrhea ([11]; mild hepatic impairment (25%)): 2 subjects
subjects reporting headache ([11]; mild hepatic impairment (25%)): 2 subjects
subjects with treatment-emergent adverse events ([11]; mild hepatic impairment (N = 8)): 3 subjects
subjects with laboratory abnormality leukocyte esterase (≥1) ([11]; moderate hepatic impairment): 5 subjects
subjects reporting adverse events ([11]; moderate hepatic impairment (N = 8)): No subjects
subjects with laboratory abnormality leukocyte esterase (≥1) ([11]; normal hepatic function): 1 subject
safety and tolerability ([11]; single 200-mg oral dose, all 3 hepatic function groups): generally safe and well tolerated
absolute oral bioavailability [12]: 60%
fraction absorbed [12]: 91%
median tmax ([13]; healthy subjects, suspension, doses of 3 to 200 mg): < 1 h
increases in Cmax and AUCτ with increasing dose ([13]; multiple dose, total daily dose 30 mg up to 400 mg): greater than proportional
increases in AUCinf, dose proportionality ([13]; single doses 400 and 800 mg): greater than dose proportional
Cmax dose proportionality ([13]; single-dose range 3 to 800 mg): increased proportionally with dose
share of circulating species [7]: 26%
efficacy and tolerability in moderate to severe atopic dermatitis [14]: effective and well tolerated; also recorded: safe and efficacious
safety and tolerability of higher doses [15]: safe and well tolerated
